Assay outcomes (PubChem)
Hits are enriched below; roughly 3.7% of the tested compounds scored in any of these assays.
Dynein cargo inh = dynein cargo transport inhibition; 3617.4 mouse cells, GR-EGFP nuclear translocation imaging; test concentration mostly 20 µM; stimulated with dexamethasone, 1 µM; hits give low values; z-score, hits read low; AID 1381; actives 0.47% (n = 220,000);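 active = plate z-score of nuclear minus cytoplasmic receptor signal below a set negative limit, without overly bright fluorescence or cell loss, cut at about -3.5 in these data, passing the limit was not always enough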;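 note: z-score of nuclear minus cytoplasmic ring GR-EGFP intensity difference per well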
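medium = tetracycline-free induction medium containing charcoal-stripped FBS | probe or stimulus = dexamethasone, 1.0 µM final | timing = 48 h induction, then 1 h compound, then 30 min agonist, 37 °C | detection = automated 10x imaging of fixed Hoechst-stained cells | read-out basis = nuclear versus cytoplasmic GR-EGFP signal, averaged per well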
Beta2AR agonist = activates human beta-2 adrenergic receptor causing internalization; actives 0.43% (n = 340,000); response, % (concentration not given with the values); Am2.2-beta2AR cells, FAP receptor internalization, flow cytometry;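 active = response above a set limit, near 3 SD of response in nonfluorescent compounds, cut at about 42% in these data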
Target sequence (P07550 whole entry, looked up): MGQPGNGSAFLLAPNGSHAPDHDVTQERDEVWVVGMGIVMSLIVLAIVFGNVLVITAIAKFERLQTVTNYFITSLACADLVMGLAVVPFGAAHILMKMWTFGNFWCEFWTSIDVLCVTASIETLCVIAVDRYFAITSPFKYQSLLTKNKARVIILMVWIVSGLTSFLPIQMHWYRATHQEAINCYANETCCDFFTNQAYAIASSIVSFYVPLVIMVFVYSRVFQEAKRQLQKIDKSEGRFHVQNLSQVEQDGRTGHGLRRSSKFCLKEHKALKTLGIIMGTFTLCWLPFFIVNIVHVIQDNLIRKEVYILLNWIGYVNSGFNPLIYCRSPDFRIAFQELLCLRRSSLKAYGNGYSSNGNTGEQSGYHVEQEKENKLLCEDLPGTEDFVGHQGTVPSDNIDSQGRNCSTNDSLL
CHOP UPR activ = apoptotic UPR (CHOP) activation. CHO-CHOP luciferase reporter, luminescence; percent of tunicamycin response over DMSO baseline. activation, % at 10 µM. actives 0.34% (n = 330,000);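 active = at 10 µM dose, activation of 40% or more, normalized to positive control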
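Test system: CHO CHOP reporter cells. Input: 500 CHO-CHOP cells per well. Medium: F12 with 10% FBS. Technique: luciferase luminescence. Measure: percent activation relative to tunicamycin control. Dosing: 10 µM compound, 0.5% DMSO. Timing: 16-18 h cell attachment, then 6 h compound exposure, 37 °C.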
MDM2 E3 inh = blocks human Mdm2 ubiquitin ligase activity; Q00987; signal enhancement, % at 5 µM; cell-based MDM2 ubiquitination luciferase reporter, 2 h; 0 = plate control, 100 = twice control, blank-subtracted; actives 0.11% (n = 210,000);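 active = signal enhancement of 30% or more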;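 note: luminescence tracks abundance of the self-degrading MDM2-luciferase fusion protein; higher signal means inhibition of MDM2 E3 ligase activity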
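Assay system: stable mammalian line carrying autodegrading MDM2–luciferase fusion reporter; Input: 2000 cells in each well; Compound dosing: single-point 5 µM; Schedule: 2 h compound exposure at 37 °C; Signal: SteadyLite luciferase luminescence after 15 min room-temperature reagent incubation; Evaluation: % luminescence enhancement versus blank-corrected plate control mean; Benchmarks: plate controls and plate blanks.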
Mdm2 MdmX PPI = inhibitors of human Mdm2/MdmX interaction | O15151+Q00987 | SaOS-2 split-luciferase Mdm2/MdmX complementation, luminescence | inhibition, % at 8 µM | actives 3% (n = 330,000) | AID 485346;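 active = inhibition of at least 50% at 8 µM in the primary screen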
UPR XBP1 act = adaptive UPR (XBP1) activation; CHO-XBP1 luciferase reporter, IRE1-XBP1 UPR activation, luminescence; percent of tunicamycin response, DMSO as zero; activation, % at 20 µM; actives 0.33% (n = 330,000);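 active = versus positive control, 20 µM dose yields 30% or more activation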
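Material – CHO cell line with stable XBP1 luciferase reporter · Buffer or medium – F12 plus 10% FBS · Compound – single point, 20 µM final compound, 1% DMSO · Schedule – 16-18 h cell attachment at 37 °C, then 6 h compound exposure · Signal – Steady-Glo luminescence read · Benchmarks – high control tunicamycin 10 µg/mL final, low control DMSO vehicle only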
XBP1 UPR conf = confirmation of adaptive unfolded protein response (XBP1) activators; CHO-XBP1 IRE1-XBP1 luciferase reporter, luminescence; activation, % at 20 µM; shares compounds with UPR XBP1 act; actives 63% (n = 1,000);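 active = reporter signal at least 30% of the positive control's activation in two or more of four replicate wells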
Numbers stand for hits; - = inactive; . = not tested or not shown.

SMILES | Dynein cargo inh | Beta2AR agonist | CHOP UPR activ | MDM2 E3 inh | Mdm2 MdmX PPI | UPR XBP1 act | XBP1 UPR conf
C/C(Cn1nnc2ccccc21)=N\NC(=O)c1cccc(Br)c1 | - | - | - | - | - | - | .
Cc1cc(C)c(/C=N/NC(=O)c2nnn(-c3nonc3N)c2CN2CCC(C)CC2)c(C)c1 | . | - | - | . | - | 32 | -
COc1ccc(C)cc1Nc1n[n+](-c2ccccc2)c(-c2ccc(N(C)C)cc2)s1 | . | - | - | . | - | - | .
Cc1cc(=O)oc2cc(OCC(=O)N3CCc4ccccc4C3)ccc12 | - | - | - | - | - | - | .
O=C(CCc1nnc2ccc(NCc3ccccc3)nn12)NC1CCCCC1 | . | - | - | . | - | - | .
Cc1ccc(S(=O)(=O)Cc2cc(F)c([N+](=O)[O-])cc2[N+](=O)[O-])cc1 | . | - | - | . | - | 33 | 41
COc1cc(NC(=O)c2ccco2)c(C(=O)OCC(=O)c2c[nH]c3ccccc23)cc1OC | - | - | - | - | - | 131 | 152
COCCCNCC1C(Oc2ccc(Cl)cc2)C(=O)N1c1ccccc1C (stereo unspecified) | - | - | - | - | - | 36 | -
CC(C)CNc1nnnc2c1sc1nc(N3CCOCC3)c3c(c12)CCCC3 | - | - | - | - | - | 55 | -
COc1ccc2oc(=N)c(C(=O)Nc3ccccc3Cl)cc2c1 | . | - | - | . | - | - | .
CC(=O)c1cccc(Nc2nc(-c3cccc([N+](=O)[O-])c3)cs2)c1 | - | - | - | - | - | 43 | 32
Clc1ccccc1-c1ccc(/C=N/Nc2nncc(-c3ccccc3)n2)o1 | - | - | - | - | - | 41 | -
Cc1cc(NC(=O)CSc2ccc(-c3nc4cc(C)c(C)cc4[nH]3)cn2)no1 | - | - | - | - | - | 58 | 31
CCCOC(=O)c1cccc(Nc2nc(-c3cccnc3)nc3ccccc23)c1 | - | - | - | - | - | 32 | 58
CC(C)(C)c1ccc(C(=O)Nc2ccc(O)c3c(=O)cc(-c4cccc(Cl)c4)oc23)cc1 | - | - | - | - | - | 55 | 52
CC1C/C(=N/Nc2nc3ccccc3[nH]2)CC(C)(C)C1 (stereo unspecified) | - | - | - | - | - | 34 | 31
Cc1ccc2oc(=O)c3cc(C(=O)NCCN4CCN(C)CC4)sc3c2c1 | - | - | - | - | - | - | .
Cc1cc(/C=N/n2cnnc2)c(C)n1-c1ccc(Cl)cc1 | - | - | - | - | - | - | .
CCC/C(=N/Nc1ccc(Cl)cc1)c1cnnc(-c2ccccc2)n1 | - | . | - | . | - | 66 | 28
Cc1ccc2c(c1)c(N=NC(N)=S)c(O)n2Cc1ccccc1 | - | - | - | - | - | 33 | 41
CCN(CC)CCn1c(SCC(=O)Nc2ccc(F)cc2)nc2c(sc3ccccc32)c1=O | - | . | - | - | - | 166 | 228
COc1ccc(/C=C/C(=O)NC(=S)NCCc2ccc(OC)c(OC)c2)cc1 | - | - | - | - | - | 69 | -
CCCCOc1ccc(C)cc1CN(CCO)CCO | - | - | - | - | - | - | .
Cc1ccc2c(c1)C(c1ccc(N3CCOCC3)cc1)=NNC(c1cccs1)=N2 | - | - | - | - | - | 62 | 57
Clc1ccc2nc(C3CCN(Cc4nnnn4C4CCCCC4)CC3)[nH]c2c1 | - | - | - | - | - | - | .
SMILES | Dynein cargo inh | Beta2AR agonist | CHOP UPR activ | MDM2 E3 inh | Mdm2 MdmX PPI | UPR XBP1 act | XBP1 UPR conf
O=C(c1ccc(Cl)cc1)C1CCCN(Cc2cccn2-c2cccnc2)C1 (stereo unspecified) | - | - | - | - | - | - | .
Cc1cccc2sc(NC(=O)C3CSC4(C)CCC(=O)N34)nc12 (stereo unspecified) | . | - | - | . | - | 31 | -
Brc1cc2c(cc1/C=N/Nc1nc3ccccc3s1)OCO2 | - | - | - | - | - | 33 | 155
O=C(c1ccccc1)c1ccc(Oc2ccc([N+](=O)[O-])cc2[N+](=O)[O-])cc1 | . | - | . | . | . | . | .
N#CCC(=O)N/N=C/c1cc([N+](=O)[O-])ccc1N1CCCC1 | - | - | - | - | - | - | .
Cc1cc(C)c2c(n1)sc1c(-c3ccccc3)c(C#N)c(N)nc12 | - | - | - | - | - | 91 | 48
COc1ccc(C(=O)C(=O)c2ccc(OCCO)cc2)cc1 | . | - | - | . | - | - | .
COc1ccc(-c2[nH]c(-c3ccc(Cl)cc3)nc2SCC(=O)Nc2nccs2)cc1 | - | - | - | . | - | 46 | -
Cc1ccc2nc(/C(C#N)=C/c3ccc(O)c(O)c3)[nH]c2c1 | . | - | - | . | - | 43 | 33
COc1ccc2oc(=O)cc(-c3cc4cccc(OC)c4o3)c2c1 | . | - | - | . | - | - | .
Nc1nc(Nc2ccccc2)nc(NCc2ccccc2)c1[N+](=O)[O-] | - | - | - | - | - | - | .
COc1ccccc1OCC(=O)Sc1ccc(C)cc1 | - | - | - | - | - | 34 | -
CCCCNC(=O)Nc1nnc(C(C)(C)C)s1 | - | - | - | - | - | - | .
COc1c(Cl)cc(Cl)cc1/C=N/NC(=O)c1nnn(-c2nonc2N)c1CN1CCC(C)CC1 | . | - | - | . | - | 68 | 91
CC(=O)NC(Cc1ccc(F)cc1)C(=O)NC1CCN(C(=O)NCc2ccccc2)CC1 (stereo unspecified) | . | - | - | . | - | - | .
NCc1cc2c3c(c1)CCCN3CCC2 | . | - | - | . | - | - | .
COc1ccc(-c2cc(C(F)F)n3ncc(C(=O)Nc4ccc(C(=O)N5CCOCC5)cc4)c3n2)cc1 | - | - | - | - | - | 33 | 52
COc1ccc(-c2cc(C(=O)Nc3c(C)nn(Cc4ccc(Cl)cc4)c3C)no2)cc1 | - | - | - | - | - | 49 | -
CCCCC1=CC2=C(c3ccco3)C(=O)C(C)(OC(=O)c3ccc(OC)cc3)C(=O)C2=CN1CC(C)C (stereo unspecified) | - | - | - | - | - | 33 | -
CN(C)S(=O)(=O)c1cccc(NC(=O)C2Cc3ccccc3CN2C(=O)c2ccco2)c1 (stereo unspecified) | . | - | - | . | - | - | .
COc1cc(/C=N\Nc2ccc([N+](=O)[O-])cc2)ccc1OCC(=O)Nc1ccc(C)c(C)c1 | - | - | . | - | . | . | .
